Results: ChEMBL document CHEMBL1125516, “TSAO analogues. Stereospecific synthesis and anti-HIV-1 activity of 1-[2',5'-bis-O-(tert-butyldimethylsilyl)-beta-D-ribofuranosyl]-3'-spiro -5''- (4''-amino-1'',2''-oxathiole 2'',2''-dioxide) pyrimidine and pyrimidine-modified nucleosides” (J Med Chem, 1992)

What was measured:
[1] = tested on: MT4; assay: Cytotoxic concentration required to reduce MT-4 cell viability by 50%; format: functional; conditions: Homo sapiens
Outline: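 MT-4 cells (HTLV-1-transformed human T-lymphocytes) at 5 × 10^5 cells/mL were mock-infected and mixed 1:1 with serial dilutions of compound. After 5 days, viable cells were counted by trypan blue exclusion in a blood-cell-counting chamber. CC50 is the concentration reducing viable cell number by 50%. Values are means of at least three to five independent experiments.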

[2] = tested on: MT4; assay: Concentration required to inhibit HIV-1 induced cytopathicity in MT-4 cells by 50%; format: functional, cell-based; conditions: Homo sapiens
Outline: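 HIV-1 IIIB-infected human MT-4 cells (HTLV-1-transformed), 5 x 10^5 cells/mL, infected at 100 CCID50 per mL of cell suspension, then mixed with compound dilutions. After 5 days, viable cells were counted by trypan blue staining in a blood-cell-counting chamber. EC50 is the concentration […]. Values are means of at least three to five independent experiments.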

[3] = Selectivity index was defined as the ratio of CC50 to EC50; format: functional
Outline: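 The ratio is CC50/EC50. Both come from MT-4 cells at 5 × 10^5 cells/mL, mixed 1:1 with compound dilutions for 5 days, with viable cells counted by trypan blue. EC50 used cells infected with HIV-1 (IIIB) at 100 CCID50 per mL. CC50 used mock-infected cells. […] Values are means of three to five experiments.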

Row | Compound | CC50 [1] | EC50 [2] | Selectivity index [3]
1 | CC(=O)O[C@H]1[C@H](n2cc(C)c(=O)[nH]c2=O)O[C@H](COC(=O)c2ccccc2)[C@@]12OS(=O)(=O)C=C2N | > 200 µM | > 200 µM | 
2 | CC(C)=CCn1c(=O)c(C)cn([C@@H]2O[C@H](CO[Si](C)(C)C(C)(C)C)[C@@]3(OS(=O)(=O)C=C3N)[C@H]2O[Si](C)(C)C(C)(C)C)c1=O | 69 µM | 0.377 µM | 183
3 | Cc1cn([C@@H]2O[C@H](CO[Si](C)(C)C(C)(C)C)C3(OS(=O)(=O)C=C3N)[C@H]2O[Si](C)(C)C(C)(C)C)c(=O)[nH]c1=O (some centres undefined) | 14 µM | 0.06 µM | 
4 | CC(C)(C)[Si](C)(C)OC[C@H]1O[C@@H](n2ccc(=O)[nH]c2=O)[C@H](O[Si](C)(C)C(C)(C)C)C12OS(=O)(=O)C=C2N (some centres undefined) | 15 µM | 0.206 µM | 73
5 | Cc1cn([C@@H]2O[C@H](CO[Si](C)(C)C(C)(C)C)[C@@]3(OS(=O)(=O)C=C3N)[C@H]2O[Si](C)(C)C(C)(C)C)c(=O)n(C)c1=O | 240 µM | 0.059 µM | 4090
6 | CC(C)(C)[Si](C)(C)OC[C@H]1O[C@@H](n2ccc(N)nc2=O)[C@H](O[Si](C)(C)C(C)(C)C)[C@]12OS(=O)(=O)C=C2N | > 360 µM | 1 µM | > 360
7 | Cc1cn([C@@H]2O[C@H](COC(=O)c3ccccc3)[C@@]3(OS(=O)(=O)C=C3N)[C@H]2O[Si](C)(C)C(C)(C)C)c(=O)[nH]c1=O | 36 µM | > 15 µM | < 2.5
8 | C=CCn1c(=O)ccn([C@@H]2O[C@H](CO[Si](C)(C)C(C)(C)C)[C@@]3(OS(=O)(=O)C=C3N)[C@H]2O[Si](C)(C)C(C)(C)C)c1=O | 8.9 µM | 0.615 µM | 15
9 | Cc1cn([C@@H]2O[C@H](CO)[C@@]3(OS(=O)(=O)C=C3N)[C@H]2O[Si](C)(C)C(C)(C)C)c(=O)[nH]c1=O | 229 µM | > 80 µM | < 2.5
10 | C=CCn1c(=O)c(C)cn([C@@H]2O[C@H](CO[Si](C)(C)C(C)(C)C)[C@@]3(OS(=O)(=O)C=C3N)[C@H]2O[Si](C)(C)C(C)(C)C)c1=O |  | 0.233 µM | > 1420
11 | Cc1ccnc2c1NC(=O)c1cccnc1N2C1CC1 [NEVIRAPINE] | > 80 µM | 0.128 µM | > 625
12 | Cc1cn([C@@H]2O[C@H](CO[Si](C)(C)C(C)(C)C)[C@@]3(OS(=O)(=O)C=C3N)[C@H]2O[Si](C)(C)C(C)(C)C)c(=O)nc1N | 31 µM | 0.127 µM | 246
13 | CC(C)=CCN1Cc2cccc3[nH]c(=S)n(c23)C[C@@H]1C | > 80 µM | 0.076 µM | > 1050
14 | CCn1c(=O)c(C)cn([C@@H]2O[C@H](CO[Si](C)(C)C(C)(C)C)[C@@]3(OS(=O)(=O)C=C3N)[C@H]2O[Si](C)(C)C(C)(C)C)c1=O | 123 µM | 0.123 µM | 1000
